# MDM2 E3 inh: inhibitors of human Mdm2 E3 ubiquitin ligase. Q00987. cell-based MDM2 ubiquitination luciferase reporter, 2 h; 0 = plate control, 100 = twice control, blank-subtracted. signal enhancement, % at 5 µM. 210,000 compounds, 0.11% hits. AID 1230;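 active means signal enhancement of 30% or more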;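 further: luminescence tracks abundance of the self-degrading MDM2-luciferase fusion protein; higher signal means inhibition of MDM2 E3 ligase activity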
# Target sequence (Q00987 whole entry, looked up, the tested form may be a part): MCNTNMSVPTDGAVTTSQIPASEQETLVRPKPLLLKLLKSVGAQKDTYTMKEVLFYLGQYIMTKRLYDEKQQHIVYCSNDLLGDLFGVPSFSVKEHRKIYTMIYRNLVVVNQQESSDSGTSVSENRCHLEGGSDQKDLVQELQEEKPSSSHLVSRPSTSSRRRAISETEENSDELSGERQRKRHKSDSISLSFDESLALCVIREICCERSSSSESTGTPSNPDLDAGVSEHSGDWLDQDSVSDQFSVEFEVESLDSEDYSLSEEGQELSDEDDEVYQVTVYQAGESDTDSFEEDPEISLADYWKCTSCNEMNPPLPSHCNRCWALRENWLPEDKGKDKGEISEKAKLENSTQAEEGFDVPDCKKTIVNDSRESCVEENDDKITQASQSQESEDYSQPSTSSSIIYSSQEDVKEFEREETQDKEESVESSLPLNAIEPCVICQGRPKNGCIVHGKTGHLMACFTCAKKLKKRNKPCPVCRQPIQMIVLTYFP
#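 Buffer or medium: Cells held in DMEM | Assay system: Stable mammalian line carrying autodegrading MDM2–luciferase fusion reporter | Quantity: 2000 cells/well | Times: 4 h settle plus 2 h compound, 37 °C | Doses: One concentration, 5 µM, with 0.2% DMSO | Technique: Luminescence with SteadyLite reagent, 15 min at room temperature | Benchmarks: Plate controls and plate blanks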
# S1P4 antagonist: antagonists of human S1P4 receptor; O95977; S1P4-expressing cells, antagonist mode, reporter read-out; inhibition, % at 4.98 µM; 220,000 compounds, 0.26% hits; in the data active means inhibition above about 29%;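 further: 0% = wells stimulated with agonist and 100% = vehicle wells without agonist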
# S1P4 agonist: activates the human S1P4 receptor. O95977. S1P4-expressing cell line, agonist reporter assay. activation, % at 4.98 µM. 220,000 compounds, 0.35% hits. AID 1509; in the data active means activation above about 11%;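 further: 0% = DMSO vehicle and 100% = reference agonist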
# L major viab: inhibitors of Leishmania major promastigote growth | Leishmania major promastigotes, resazurin fluorescence viability | inhibition, % at 10 µM | 200,000 compounds, 9% hits; in the data active means inhibition above about 50%;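 further: promastigotes grown with compound for 44 hours at 28 °C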
# S1P3 antagonist: antagonists of human S1P3 receptor; inhibition, % at 4.98 µM; CHO S1P3 NFAT-BLA reporter, FRET fluorescence, antagonist mode; 170,000 compounds, 0.27% hits; AID 485; Q99500;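 active means inhibition above the plate cutoff, the mean inhibition of test wells on that plate plus 3 SD, cut at about 28% in these data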;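 further: cells challenged with S1P at its EC80 of 0.8 µM; blue over green emission ratio from cleaved BLA substrate after 4 h stimulation; 0% = S1P-stimulated wells and 100% = unstimulated DMSO-only wells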
# * hit, by the source's call; / = not tested or not shown. This is one part of a sample in which hits are shown more often than they occur.
SMILES,MDM2 E3 inh,S1P4 antagonist,S1P4 agonist,L major viab,S1P3 antagonist
CC(=O)Nc1ccc(S(=O)(=O)Oc2ccc3c(c2)C(C)=CC(C)(C)N3)cc1,-3.5,-1.7,1.0,24.9,26.8
O=C(NCCCN1CCN(c2cccc(Cl)c2)CC1)c1ccc(N2CCCC2=O)cc1,-6.9,8.2,-1.0,97.5*,/
Cc1ccccc1OCC(O)CN(Cc1ccccc1O)C1CCCCC1 (stereo unspecified),-12.2,-14.3,-0.2,91.4*,11.1
COc1ccc2c(c1)O/C(=C\c1sccc1C)C2=O,-5.5,-10.9,3.3,3.4,0.9
CCc1cc(C(=O)OC)c(NC(=O)C2CC(=O)NN2Cc2ccccc2)s1 (stereo unspecified),10.6,-10.3,-0.1,99.3*,/
COC(=O)N/N=C/c1c(C)c(C(=O)c2ccc(F)cc2)n2ccccc12,-16.8,-13.3,3.6,6.9,4.9
COc1ccc(C(=O)N2CCC(N3CCN(c4ccccc4)CC3)CC2)cc1OC,0.6,-6.3,0.3,13.0,/
Cc1cc(N2CCN(C)CC2)ccc1NC(=O)c1cccc(S(=O)(=O)N2CCc3ccccc3C2)c1,-6.3,-15.8,1.2,97.6*,-0.8
CC(C)CSc1oc(-c2ccco2)nc1S(=O)(=O)c1ccccc1,-7.5,21.9,-1.4,/,10.9
Cc1cccc(N2C(=O)CSC2c2cccnc2)c1 (stereo unspecified),-5.3,-14.5,-2.1,2.3,/
COc1ccc(/C(O)=C/c2nc3ccccc3n(-c3ccccc3)c2=O)cc1,-9.3,-0.5,1.1,-3.9,/
CC(C)NCC(O)COc1c(F)cc(Br)cc1F (stereo unspecified),/,-8.1,1.6,30.0,-19.1
O=C(NC1CCCCC1)C(c1cccnc1)N(C(=O)c1ccc(Cl)nc1)C1CCCCC1 (stereo unspecified),45.9*,-18.9,5.5,55.5*,-7.2
OC(CNc1ccccc1)COc1ccc(OCC(O)CNc2ccccc2)cc1 (stereo unspecified),-86.6,-19.5,0.6,65.9*,/
COc1ccc(CN2CCCC(C(=O)c3cccc(C(F)(F)F)c3)C2)cc1O (stereo unspecified),3.2,-21.8,1.2,84.2*,-3.0
CC(C)NCC(O)COC1CCC(C(C)(C)C)CC1 (stereo unspecified),-41.5,2.2,0.8,90.2*,-15.6
CC(=O)c1cccc(CN2CCN(C(C)C)C(CCO)C2)c1 (stereo unspecified),-7.6,-9.4,-3.2,0.1,-6.9
N#C/C(=C\c1cn(Cc2ccc(F)cc2)c2ccccc12)C(=O)NCc1ccco1,-8.6,-26.3,1.8,13.3,-2.1
CCN(CCCc1ccccc1)CCCc1ccccc1,/,1.9,1.6,95.0*,1.6
COC(=O)C1C(=O)NC(SC)=C(C#N)C1c1ccccc1F (stereo unspecified),3.5,-17.8,-0.2,81.8*,-0.1
Cc1ccc(C)c(S(=O)(=O)N(C(=O)c2ccncc2)c2ccc(OC(=O)c3ccncc3)cc2)c1,-15.2,12.8,0.3,5.5,-1.5
Cc1ccc(C(=O)Nc2nnc(-c3ccncc3)o2)cc1,-22.4,-5.4,1.5,52.9*,-16.2
C1CCc2c(nc3nnnn3c2NCC2CC2)C1,/,-3.1,1.5,/,13.1
CCC(O)(c1ccc(OC)cc1)C(CN1CCOCC1)c1ccccc1 (stereo unspecified),-4.8,5.9,1.1,8.9,-1.3
COc1cc2nc(NCC3CCCO3)n3nc(-c4cccnc4)nc3c2cc1OC (stereo unspecified),-31.0,-4.9,-0.7,49.3,-7.3
SMILES,MDM2 E3 inh,S1P4 antagonist,S1P4 agonist,L major viab,S1P3 antagonist
Cc1cccnc1NC(=O)c1ccc([N+](=O)[O-])o1,-5.5,1.1,2.4,76.5*,-2.6
O=C1/C(=C/c2ccccc2)CCCc2ccccc21,-10.0,-9.9,0.4,6.3,/
O=C(/C=C/c1ccco1)Nc1sc2c(c1C(=O)O)CCC2,2.8,-15.5,-0.5,-2.0,/
COC(=O)c1c(NC(=O)CSc2nnc3ccccn23)sc2c1CCC2,6.7,-11.4,-1.4,55.5*,-11.7
Fc1ccc(-c2noc(C3CCN(Cc4cccnc4)CC3)n2)cc1,-11.1,10.6,-0.5,94.0*,15.8
COc1ccc(/C=C/C(=O)c2cc(F)ccc2OC(=O)c2ccccc2)cc1OC,/,11.9,0.6,100.3*,/
COCCNCCCCSc1ccc(Cl)cc1,-3.7,5.4,0.5,91.6*,10.1
CCOC(=O)C(NC(C)=O)C(OC(C)=O)c1cccc([N+](=O)[O-])c1 (stereo unspecified),-6.9,-12.4,-1.7,-5.2,/
Cn1c(=O)[nH]c(=O)c2c1nc(SCCO)n2CC(O)COc1ccccc1 (stereo unspecified),-7.5,-26.1,0.7,-5.3,12.9

# Screens as filed in PubChem BioAssay.
